Among the data in ChEMBL document CHEMBL1158046, “Photoactivated insecticidal thiophene derivatives from Xanthopappus subacaulis” (2006) are LC50 values, retold here.

Test [1] concerns Aedes albopictus. The test can be described thus: Insecticidal activity against Asian tiger mosquito fourth-instar larvae after 24 hrs in dark. It counts as functional. In short, it runs like this: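 Aedes albopictus fourth-instar larvae from a laboratory colony; samples dissolved and serially diluted in acetone, 0.4 mL added to 20 mL dechlorinated water with 30 larvae; held in the dark throughout the trial; mortality read at 24 h, three replications per concentration; LC50 (concentration causing 50% mortality) determined.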

The subject of test [2] is Aedes albopictus. The test can be described thus: Insecticidal activity against Asian tiger mosquito fourth-instar larvae irradiated with 2074 uW/cm'2 UV light for 1.5 hrs. Format: functional. Conditions: light or radiation study. The gist of the method:
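Aedes albopictus fourth-instar larvae from a laboratory colony; acetone-diluted samples (0.4 mL) added to 20 mL dechlorinated water with 30 larvae; 3 h dark incubation, then 1.5 h UV irradiation (300-400 nm, max 365 nm), then 24 h in darkness; mortality from three replications per concentration; LC50 (concentration causing 50% mortality) determined.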

As a reminder, the LC50 is the concentration lethal to half of the exposed cells or organisms.

Structures are written as SMILES. Converted amounts (≈) assume the structure as drawn.

As for `C/C=C/C#CC#Cc1ccc(CO)s1`, the 50% lethal concentration (LC50) in test [1] is > 10 µg/mL; in test [2], 0.3 µg/mL (≈ 1.48 µM).
Taken in the same sequence, the figures for `C/C=C/C#CC#Cc1ccc(C(O)CO)s1` (racemic) were > 10 µg/mL and 4.2 µg/mL (≈ 18.1 µM).
For `C/C=C/C#CC#Cc1ccc(C(COC(C)=O)OC(C)=O)s1` (racemic), the results for the median lethal concentration (LC50) in test [1] and in test [2] were > 10 µg/mL and 0.66 µg/mL (≈ 2.09 µM), respectively.
On to `C/C=C/C#CC#Cc1ccc(C(O)CCl)s1` (racemic) [XANTHOPAPPIN B], for which the median lethal concentration (LC50) in test [1] was found to be 5.1 µg/mL (≈ 20.3 µM); in test [2] it was 0.53 µg/mL (≈ 2.11 µM).
Taken in the same sequence, the figures for `C/C=C/C#CC#Cc1ccc(C(=O)C(O)(CC(C)=O)c2ccc(C#CC#C/C=C/C)s2)s1` (racemic) [XANTHOPAPPIN C] were > 10 µg/mL and 0.95 µg/mL (≈ 2.08 µM).
In the case of `C/C=C/C#CC#Cc1cccs1` [XANTHOPAPPIN A], the 50% lethal concentration (LC50) in test [1] is > 10 µg/mL; in test [2], 0.71 µg/mL (≈ 4.12 µM).
